{"data": "Results pooled from the literature", "target": "Carbonic anhydrase 2 (CA2, Homo sapiens, UniProt P00918)", "observed": "enzyme activity", "action": "inhibitor"}
{"Compound": "CC(C)c1cc2c(c(O)c1O)[C@@]1(C(=O)O)CCCC(C)(C)[C@@H]1CC2", "measurement": "IC50", "value": "3.77 nM"}
{"Compound": "O=C(Nc1ccc2c(c1)C=CCP(=O)(O)O2)c1ccc(Br)cc1", "assay": "stopped-flow", "measurement": "Ki", "value": "> 10 µM"}
{"Compound": "CC(C)c1cc2c(c(O)c1O)[C@@]13CCCC(C)(C)[C@@H]1[C@H](OC3=O)[C@H]2O", "measurement": "IC50", "value": "4.18 nM"}
{"Compound": "NC(=S)N/N=C1/c2ccccc2[C@@H]2[C@H]1[C@@H](c1cccs1)[C@H](C(=O)c1cccs1)[C@H]2c1cccs1 (racemic)", "assay": "absorbance", "measurement": "IC50", "value": "510 nM"}
{"Compound": "O=C(Nc1ccc2c(c1)C=CCP(=O)(O)O2)c1ccc2ccccc2c1", "assay": "stopped-flow", "measurement": "Ki", "value": "> 10 µM"}
{"Compound": "NC(=S)N/N=C1/c2ccccc2[C@@H]2[C@H]1[C@@H](c1ccc(F)cc1)[C@H](C(=O)c1ccc(F)cc1)[C@H]2c1ccc(F)cc1 (racemic)", "assay": "absorbance", "measurement": "IC50", "value": "605 nM"}
{"Compound": "CC(C)c1cc2c(c(O)c1O)[C@@]13CCCC(C)(C)[C@@H]1[C@@H](O)[C@@H]2OC3=O", "measurement": "Ki", "value": "0.00357 µM"}
{"Compound": "O=C(Nc1ccc2c(c1)C=CCP(=O)(O)O2)c1ccc(Cl)cc1", "assay": "stopped-flow", "measurement": "Ki", "value": "> 10 µM"}
{"Compound": "NC(=S)N/N=C1/c2ccccc2[C@@H]2[C@H]1[C@@H](c1ccc(Cl)cc1)[C@H](C(=O)c1ccc(Cl)cc1)[C@H]2c1ccc(Cl)cc1 (racemic)", "assay": "absorbance", "measurement": "IC50", "value": "298 nM"}
{"Compound": "N#C[Se]CCCCOc1ccc2c(-c3ccccc3)cc(=O)oc2c1", "assay": "stopped-flow", "measurement": "Ki", "value": "> 100 µM"}
{"Compound": "CC(C)c1cc2c(c(O)c1O)[C@@]13CCCC(C)(C)[C@@H]1C[C@@H]2OC3=O", "measurement": "Ki", "value": "0.0088 µM"}
{"Compound": "Cc1ccc(NC(=O)Nc2ccc3c(c2)C=CCP(=O)(O)O3)cc1", "assay": "stopped-flow", "measurement": "Ki", "value": "> 10 µM"}
{"Compound": "NC(=S)N/N=C1/c2ccccc2[C@@H]2[C@H]1[C@@H](c1ccccc1)[C@H](C(=O)c1ccccc1)[C@H]2c1ccccc1 (racemic)", "assay": "absorbance", "measurement": "IC50", "value": "1330 nM"}
{"Compound": "N#C[Se]Cc1cc(=O)oc2cc(O)ccc12", "assay": "stopped-flow", "measurement": "Ki", "value": "> 100 µM"}
{"Compound": "O=C(Nc1ccc2c(c1)C=CCP(=O)(O)O2)c1ccco1", "assay": "stopped-flow", "measurement": "Ki", "value": "> 10 µM"}
